Converted amounts (≈) assume the structure as drawn.
Tests used:
Assay type in all cases: functional
Conditions in all cases: read-out: ED50 (the source's name)
[1] = tested on: KB; assay: Cytotoxicity against human KB cells
How it was run: (§1)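 In vitro cytotoxicity assay run by published protocols. Cell panel: human malignant melanoma ([…]), lung carcinoma (A-549), ileocecal adenocarcinoma (HCT-8), nasopharyngeal epidermoid carcinoma (KB), medulloblastoma (TE-671), and murine lymphocytic leukemia (P-388).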

[2] = tested on: RPMI-7951; assay: Cytotoxicity against human RPMI7951 cells; how it was run: as §1
[3] = tested on: A549; assay: Cytotoxicity against human A549 cells; how it was run: as §1
[4] = tested on: TE-671; assay: Cytotoxicity against human TE671 cells; how it was run: as §1
[5] = tested on: P388; assay: Cytotoxicity against mouse P388 cells; how it was run: as §1
[6] = tested on: HCT-8; assay: Cytotoxicity against human HCT8 cells; how it was run: as §1

How did the EC50 [1] turn out when `COC(=O)[C@]12OC[C@]34[C@H]([C@@H](O)[C@@H]1O)[C@@]1(C)C(=O)C(O)=C[C@@H](C)[C@@H]1C[C@H]3OC(=O)[C@H](OC(=O)/C=C(\C)C(C)C)[C@@H]24` [BRUCEANOL F] was run?
The EC50 was 0.43 µg/mL (≈ 0.784 µM).

And the EC50 [2]?
Its EC50 is 0.09 µg/mL (≈ 0.164 µM).

What about the EC50 [3] of the same compound?
The EC50 was 0.55 µg/mL (≈ 1 µM).

What about the EC50 [4] of the same compound?
The EC50 was 0.09 µg/mL (≈ 0.164 µM).

And the EC50 [5]?
The EC50 was 0.36 µg/mL (≈ 0.656 µM).

And the EC50 [6]?
The EC50 was 0.13 µg/mL (≈ 0.237 µM).

Which EC50 [1] does the source give for `COC(=O)[C@]12OC[C@]34[C@H]([C@@H](O)[C@@H]1O)[C@@]1(C)[C@H](O)C(=O)C[C@@H](C)[C@@H]1C[C@H]3OC(=O)[C@H](OC(=O)/C=C(\C)C(C)C)[C@@H]24` [BRUCEANOL E] here?
The EC50 was 0.55 µg/mL (≈ 0.999 µM).

What about the EC50 [2] of the same compound?
The EC50 was 0.11 µg/mL (≈ 0.2 µM).

And the EC50 [3]?
Its EC50 is 3.75 µg/mL (≈ 6.81 µM).

What about the EC50 [4] of the same compound?
The EC50 was 0.12 µg/mL (≈ 0.218 µM).

What about the EC50 [5] of the same compound?
Its EC50 is 0.57 µg/mL (≈ 1.04 µM).

And the EC50 [6]?
Its EC50 is 0.37 µg/mL (≈ 0.672 µM).

`COC(=O)[C@]12OC[C@]34[C@H]([C@@H](O)[C@@H]1O)[C@@]1(C)[C@H](O)C(=O)C=C(C)[C@@H]1C[C@H]3OC(=O)[C@H](OC(=O)/C=C(\C)C(C)C)[C@@H]24` [BRUCEANOL D] was tested. Which EC50 [1] did it give?
Its EC50 is 0.08 µg/mL (≈ 0.146 µM).

And the EC50 [2]?
Its EC50 is 0.09 µg/mL (≈ 0.164 µM).

What about the EC50 [3] of the same compound?
Its EC50 is 0.55 µg/mL (≈ 1 µM).

What about the EC50 [4] of the same compound?
Its EC50 is 0.08 µg/mL (≈ 0.146 µM).

What about the EC50 [5] of the same compound?
Its EC50 is 0.09 µg/mL (≈ 0.164 µM).

What about the EC50 [6] of the same compound?
Its EC50 is 0.09 µg/mL (≈ 0.164 µM).

From ChEMBL document CHEMBL1147401, “Bruceanols D, E, and F three new cytotoxic quassinoids from Brucea antidysenterica” (1993)
